Results as given in ChEMBL document CHEMBL1833861 (J Med Chem, 2011).
Active and inactive are the calls of the source. No cut-off for these calls is given here.

Legend:
[1] = molecular target: Delta-type opioid receptor (Homo sapiens) (UniProt P41143); experiment: Binding affinity to delta opioid receptor at 10 uM by radioligand displacement assay
[2] = molecular target: 5-hydroxytryptamine receptor 1A (Homo sapiens) (UniProt P08908); experiment: Binding affinity to 5HT1A receptor at 10 uM by radioligand displacement assay
[3] = molecular target: Beta-2 adrenergic receptor (Homo sapiens) (UniProt P07550); experiment: Binding affinity to beta2 adrenergic receptor at 10 uM by radioligand displacement assay
[4] = organism: Rattus norvegicus; experiment: Selectivity ratio of Ki for rat alpha4beta2 nAChR over Ki for rat alpha3beta4 nAChR
[5] = molecular target: T1, Neuronal acetylcholine receptor; alpha4/beta2 (Homo sapiens, UniProt P17787+P43681); experiment: Agonist activity at human alpha4beta2 nAChR expressed in human SH-EP1 cells assessed as increase of carbamylcholine-induced 86Rb+ ion efflux by liquid scintillation counting; type: functional, cell-based
[6] = molecular target: Alpha-1B adrenergic receptor (Homo sapiens) (UniProt P35368); experiment: Binding affinity to Alpha-1B adrenergic receptor at 10 uM by radioligand displacement assay
[7] = molecular target: 5-hydroxytryptamine receptor 7 (Homo sapiens) (UniProt P34969); experiment: Binding affinity to 5HT7 receptor at 10 uM by radioligand displacement assay
[8] = molecular target: 5-hydroxytryptamine receptor 2C (Homo sapiens) (UniProt P28335); experiment: Binding affinity to 5HT2C receptor at 10 uM by radioligand displacement assay
[9] = molecular target: Neuronal acetylcholine receptor; alpha3/beta4 (Rattus norvegicus, UniProt P04757+P12392); experiment: Displacement of [3H]epibatidine from rat alpha3beta4 nAChR receptor; type: protein-complex assay
[10] = system: Plasma; experiment: Plasma protein binding in CD1 mouse at 10 uM; type: ADME, cell-free
[11] = molecular target: Sigma non-opioid intracellular receptor 1 (Homo sapiens) (UniProt Q99720); experiment: Binding affinity to sigma1 receptor at 10 uM by radioligand displacement assay
[12] = molecular target: D(3) dopamine receptor (Homo sapiens) (UniProt P35462); experiment: Binding affinity to dopamine D3 receptor at 10 uM by radioligand displacement assay
[13] = molecular target: Histamine H4 receptor (Homo sapiens) (UniProt Q9H3N8); experiment: Binding affinity to histamine H4 receptor at 10 uM by radioligand displacement assay
[14] = molecular target: Alpha-2B adrenergic receptor (Homo sapiens) (UniProt P18089); experiment: Binding affinity to alpha2B adrenergic receptor at 10 uM by radioligand displacement assay
[15] = system: Liver; experiment: Metabolic stability in mouse liver microsomes at 1 uM; type: ADME, Microsome
[16] = molecular target: T1, Neuronal acetylcholine receptor; alpha4/beta2; experiment: Agonist activity at human alpha4beta2 nAChR expressed in human SH-EP1 cells assessed as increase of carbamylcholine-induced 86Rb+ ion efflux by liquid scintillation counting relative to carbamylcholine; type: functional, cell-based
[17] = molecular target: D(2) dopamine receptor (Homo sapiens) (UniProt P14416); experiment: Binding affinity to dopamine D2 receptor at 10 uM by radioligand displacement assay
[18] = Inhibition of cytochrome P450; type: ADME
Outline: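 Inhibitory potential tested against nine different CYP450 enzymes.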

[19] = system: Mus musculus; experiment: Antidepressant activity in BALB/cJ mouse assessed as decrease in immobility time at 1 mg/kg, ip after 30 mins by forced swim test; type: functional, organism-based; design: dose 1 mg/kg
Outline: (§1)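 Male BALB/cJ mice, 8–10 weeks old; compound in injectable water given ip at 10 mL/kg. Sertraline (10 or 20 mg/kg) served as positive control. 30 min post-dose, each mouse placed in a glass cylinder with 12 cm of 23 ± 1 °C water; immobility (floating) timed over a 6 min trial. n = 10/group; ANOVA with post hoc test.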

[20] = molecular target: Alpha-1A adrenergic receptor (Homo sapiens) (UniProt P35348); experiment: Binding affinity to alpha1A adrenergic receptor at 10 uM by radioligand displacement assay
[21] = molecular target: 5-hydroxytryptamine receptor 1D (Homo sapiens) (UniProt P28221); experiment: Binding affinity to 5HT1D receptor at 10 uM by radioligand displacement assay
[22] = molecular target: T1, Neuronal acetylcholine receptor; alpha4/beta2; experiment: Antagonist activity at human alpha4beta2 nAChR expressed in SH-EP1 cells assessed as inhibition of carbamylcholine-induced 86Rb+ ion efflux by liquid scintillation counting relative to mecamylamine; type: functional, cell-based
[23] = molecular target: T2, Kappa-type opioid receptor (Homo sapiens, UniProt P41145); experiment: Binding affinity to kappa opioid receptor by radioligand displacement assay
[24] = molecular target: T2, Kappa-type opioid receptor; experiment: Binding affinity to kappa opioid receptor at 10 uM by radioligand displacement assay
[25] = system: Mus musculus; experiment: Antidepressant activity in BALB/cJ mouse assessed as decrease in immobility time at 3 mg/kg, ip after 30 mins by forced swim test; type: functional, organism-based; design: dose 3 mg/kg; outline: as §1
[26] = molecular target: Muscarinic acetylcholine receptor M1 (Homo sapiens) (UniProt P11229); experiment: Binding affinity to muscarinic M1 receptor at 10 uM by radioligand displacement assay
[27] = molecular target: Alpha-1D adrenergic receptor (Homo sapiens) (UniProt P25100); experiment: Binding affinity to Alpha-1D adrenergic receptor at 10 uM by radioligand displacement assay
[28] = Binding affinity to rat benzodiazepine receptor at 10 uM by radioligand displacement assay
[29] = molecular target: Neuronal acetylcholine receptor; alpha2/beta4 (Rattus norvegicus, UniProt P12389+P12392); experiment: Displacement of [3H]epibatidine from rat alpha2beta4 receptor; type: protein-complex assay
[30] = molecular target: 5-hydroxytryptamine receptor 1B (Homo sapiens) (UniProt P28222); experiment: Binding affinity to 5HT1B receptor at 10 uM by radioligand displacement assay
[31] = system: Mus musculus; experiment: Antidepressant activity in BALB/cJ mouse assessed as decrease in immobility time at 3 mg/kg, po after 30 mins by forced swim test; type: functional, organism-based; design: dose 3 mg/kg
Outline: (§2)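 Male BALB/cJ mice, 8–10 weeks old, dosed by oral gavage with compound in injectable water (10 mL/kg). Sertraline served as positive control. Forced swim begins 30 min after dosing, in a cylinder with 12 cm of 23 ± 1 °C water; total immobility recorded over 6 min. ANOVA followed by Newman-Keuls post hoc test.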

[32] = Binding affinity to GABAA receptor at 10 uM by radioligand displacement assay
[33] = molecular target: Neuronal acetylcholine receptor; alpha2/beta2 (Rattus norvegicus, UniProt P12389+P12390); experiment: Displacement of [3H]epibatidine from rat alpha2beta2 receptor; type: protein-complex assay
[34] = Binding affinity to 5HT3 receptor at 10 uM by radioligand displacement assay
[35] = molecular target: T1, Neuronal acetylcholine receptor; alpha4/beta2; experiment: Antagonist activity at human alpha4beta2 nAChR expressed in SH-EP1 cells assessed as inhibition of carbamylcholine-induced 86Rb+ ion efflux by liquid scintillation counting; type: functional, cell-based
[36] = molecular target: Alpha-2A adrenergic receptor (Homo sapiens) (UniProt P08913); experiment: Binding affinity to alpha2A adrenergic receptor at 10 uM by radioligand displacement assay
[37] = molecular target: 5-hydroxytryptamine receptor 2B (Homo sapiens) (UniProt P41595); experiment: Binding affinity to 5HT2B receptor at 10 uM by radioligand displacement assay
[38] = molecular target: Mu-type opioid receptor (Homo sapiens) (UniProt P35372); experiment: Binding affinity to MOR at 10 uM by radioligand displacement assay
[39] = system: Liver microsomes; experiment: Metabolic stability in human liver microsomes at 1 uM; type: ADME, Microsome
[40] = molecular target: Neuronal acetylcholine receptor; alpha4/beta4 (Rattus norvegicus, UniProt P09483+P12392); experiment: Displacement of [3H]epibatidine from rat alpha4beta4 nAChR receptor; type: protein-complex assay
[41] = molecular target: 5-hydroxytryptamine receptor 1E (Homo sapiens) (UniProt P28566); experiment: Binding affinity to 5HT1E receptor at 10 uM by radioligand displacement assay
[42] = molecular target: Beta-1 adrenergic receptor (Homo sapiens) (UniProt P08588); experiment: Binding affinity to beta1 adrenergic receptor at 10 uM by radioligand displacement assay
[43] = Binding affinity to sigma2 receptor at 10 uM by radioligand displacement assay
[44] = molecular target: T3, Neuronal acetylcholine receptor; alpha4/beta2 (Rattus norvegicus, UniProt P09483+P12390); experiment: Displacement of [3H]epibatidine from rat alpha4beta2 receptor expressed in HEK cells; type: cell-based, HEK293
Outline: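 Competition binding of [3H]epibatidine to membrane fractions from HEK cells stably transfected with rat α4 and β2 subunits; Ki values for blockade of specific binding.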

[45] = molecular target: T3, Neuronal acetylcholine receptor; alpha4/beta2; experiment: Displacement of [3H]epibatidine from rat alpha4beta2 nAChR receptor; type: protein-complex assay
[46] = molecular target: Histamine H3 receptor (Homo sapiens) (UniProt Q9Y5N1); experiment: Binding affinity to histamine H3 receptor at 10 uM by radioligand displacement assay
[47] = molecular target: Sodium-dependent serotonin transporter (Homo sapiens) (UniProt P31645); experiment: Binding affinity to SERT at 10 uM by radioligand displacement assay
[48] = molecular target: Sodium-dependent noradrenaline transporter (Homo sapiens) (UniProt P23975); experiment: Binding affinity to NET at 10 uM by radioligand displacement assay
[49] = molecular target: D(1A) dopamine receptor (Homo sapiens) (UniProt P21728); experiment: Binding affinity to dopamine D1 receptor at 10 uM by radioligand displacement assay
[50] = molecular target: Alpha-2C adrenergic receptor (Homo sapiens) (UniProt P18825); experiment: Binding affinity to Alpha-2C adrenergic receptor at 10 uM by radioligand displacement assay
[51] = molecular target: 5-hydroxytryptamine receptor 6 (Homo sapiens) (UniProt P50406); experiment: Binding affinity to 5HT6 receptor at 10 uM by radioligand displacement assay
[52] = molecular target: D(1B) dopamine receptor (Homo sapiens) (UniProt P21918); experiment: Binding affinity to dopamine D5 receptor at 10 uM by radioligand displacement assay
[53] = molecular target: Muscarinic acetylcholine receptor M2 (Homo sapiens) (UniProt P08172); experiment: Binding affinity to muscarinic M2 receptor at 10 uM by radioligand displacement assay
[54] = molecular target: Neuronal acetylcholine receptor; alpha3/beta2 (Rattus norvegicus, UniProt P04757+P12390); experiment: Displacement of [3H]epibatidine from rat alpha3beta2 receptor; type: protein-complex assay
[55] = molecular target: Muscarinic acetylcholine receptor M4 (Homo sapiens) (UniProt P08173); experiment: Binding affinity to muscarinic M4 receptor at 10 uM by radioligand displacement assay
[56] = molecular target: Muscarinic acetylcholine receptor M3 (Homo sapiens) (UniProt P20309); experiment: Binding affinity to muscarinic M3 receptor at 10 uM by radioligand displacement assay
[57] = system: Mus musculus; experiment: Antidepressant activity in BALB/cJ mouse assessed as decrease in immobility time at 10 mg/kg, po after 30 mins by forced swim test; type: functional, organism-based; design: dose 10 mg/kg; outline: as §2
[58] = molecular target: Histamine H2 receptor (Homo sapiens) (UniProt P25021); experiment: Binding affinity to histamine H2 receptor at 10 uM by radioligand displacement assay
[59] = system: Mus musculus; experiment: Antidepressant activity in BALB/cJ mouse assessed as decrease in immobility time at 1 mg/kg, po after 30 mins by forced swim test; type: functional, organism-based; design: dose 1 mg/kg; outline: as §2
[60] = molecular target: D(4) dopamine receptor (Homo sapiens) (UniProt P21917); experiment: Binding affinity to dopamine D4 receptor at 10 uM by radioligand displacement assay
[61] = molecular target: 5-hydroxytryptamine receptor 2A (Homo sapiens) (UniProt P28223); experiment: Binding affinity to 5HT2A receptor at 10 uM by radioligand displacement assay

T3 sequence (P09483 whole entry): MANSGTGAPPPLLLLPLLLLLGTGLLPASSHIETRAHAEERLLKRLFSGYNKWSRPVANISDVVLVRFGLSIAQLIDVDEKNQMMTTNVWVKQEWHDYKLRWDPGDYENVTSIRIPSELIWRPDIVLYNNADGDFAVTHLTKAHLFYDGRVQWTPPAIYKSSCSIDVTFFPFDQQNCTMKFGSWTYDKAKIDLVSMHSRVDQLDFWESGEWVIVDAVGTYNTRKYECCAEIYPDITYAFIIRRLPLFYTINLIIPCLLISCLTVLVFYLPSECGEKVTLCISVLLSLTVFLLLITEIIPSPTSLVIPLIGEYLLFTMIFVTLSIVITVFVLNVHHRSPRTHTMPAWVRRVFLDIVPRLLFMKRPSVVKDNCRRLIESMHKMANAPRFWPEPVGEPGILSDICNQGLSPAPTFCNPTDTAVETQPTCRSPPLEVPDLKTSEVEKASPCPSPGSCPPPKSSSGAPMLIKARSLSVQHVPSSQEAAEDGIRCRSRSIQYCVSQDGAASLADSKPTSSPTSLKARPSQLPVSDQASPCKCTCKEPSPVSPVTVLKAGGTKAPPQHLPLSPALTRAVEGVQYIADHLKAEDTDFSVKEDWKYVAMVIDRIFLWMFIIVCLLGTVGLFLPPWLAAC
T3 sequence (P12390 whole entry): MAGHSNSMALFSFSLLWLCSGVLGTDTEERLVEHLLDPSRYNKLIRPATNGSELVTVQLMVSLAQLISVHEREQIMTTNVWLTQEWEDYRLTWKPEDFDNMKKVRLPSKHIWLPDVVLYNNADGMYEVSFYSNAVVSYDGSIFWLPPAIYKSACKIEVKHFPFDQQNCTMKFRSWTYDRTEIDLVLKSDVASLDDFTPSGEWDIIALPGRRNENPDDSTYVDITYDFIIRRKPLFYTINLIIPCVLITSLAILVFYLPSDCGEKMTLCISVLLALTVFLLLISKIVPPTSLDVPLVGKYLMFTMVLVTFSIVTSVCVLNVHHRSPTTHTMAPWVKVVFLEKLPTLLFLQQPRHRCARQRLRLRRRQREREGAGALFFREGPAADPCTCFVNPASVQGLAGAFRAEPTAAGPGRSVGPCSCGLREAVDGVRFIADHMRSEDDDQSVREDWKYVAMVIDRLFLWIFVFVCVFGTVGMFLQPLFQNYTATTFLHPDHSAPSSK
T2 sequence (P41145 whole entry): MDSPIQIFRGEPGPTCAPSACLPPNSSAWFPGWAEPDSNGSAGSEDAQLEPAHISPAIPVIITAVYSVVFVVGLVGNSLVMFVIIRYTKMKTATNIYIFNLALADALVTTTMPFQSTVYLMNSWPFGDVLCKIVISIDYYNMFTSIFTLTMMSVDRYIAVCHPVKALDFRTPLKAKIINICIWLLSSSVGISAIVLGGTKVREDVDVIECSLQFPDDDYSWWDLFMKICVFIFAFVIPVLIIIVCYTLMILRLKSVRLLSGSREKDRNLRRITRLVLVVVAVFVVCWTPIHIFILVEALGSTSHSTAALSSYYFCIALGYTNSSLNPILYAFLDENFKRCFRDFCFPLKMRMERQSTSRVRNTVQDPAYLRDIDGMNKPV
T1 sequence (P17787 whole entry): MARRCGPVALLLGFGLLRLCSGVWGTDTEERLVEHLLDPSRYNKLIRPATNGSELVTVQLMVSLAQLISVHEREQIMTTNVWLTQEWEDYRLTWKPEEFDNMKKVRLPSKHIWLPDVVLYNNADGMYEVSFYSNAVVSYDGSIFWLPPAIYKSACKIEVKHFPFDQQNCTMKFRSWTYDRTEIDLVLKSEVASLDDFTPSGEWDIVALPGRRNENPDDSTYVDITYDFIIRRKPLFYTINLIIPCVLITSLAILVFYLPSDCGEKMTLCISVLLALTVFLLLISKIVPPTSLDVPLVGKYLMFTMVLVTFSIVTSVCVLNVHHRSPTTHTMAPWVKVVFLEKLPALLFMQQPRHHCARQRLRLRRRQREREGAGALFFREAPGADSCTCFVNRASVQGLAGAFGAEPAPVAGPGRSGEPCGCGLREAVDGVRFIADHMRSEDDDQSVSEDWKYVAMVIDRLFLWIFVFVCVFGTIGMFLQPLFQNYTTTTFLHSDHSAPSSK
T1 sequence (P43681 whole entry): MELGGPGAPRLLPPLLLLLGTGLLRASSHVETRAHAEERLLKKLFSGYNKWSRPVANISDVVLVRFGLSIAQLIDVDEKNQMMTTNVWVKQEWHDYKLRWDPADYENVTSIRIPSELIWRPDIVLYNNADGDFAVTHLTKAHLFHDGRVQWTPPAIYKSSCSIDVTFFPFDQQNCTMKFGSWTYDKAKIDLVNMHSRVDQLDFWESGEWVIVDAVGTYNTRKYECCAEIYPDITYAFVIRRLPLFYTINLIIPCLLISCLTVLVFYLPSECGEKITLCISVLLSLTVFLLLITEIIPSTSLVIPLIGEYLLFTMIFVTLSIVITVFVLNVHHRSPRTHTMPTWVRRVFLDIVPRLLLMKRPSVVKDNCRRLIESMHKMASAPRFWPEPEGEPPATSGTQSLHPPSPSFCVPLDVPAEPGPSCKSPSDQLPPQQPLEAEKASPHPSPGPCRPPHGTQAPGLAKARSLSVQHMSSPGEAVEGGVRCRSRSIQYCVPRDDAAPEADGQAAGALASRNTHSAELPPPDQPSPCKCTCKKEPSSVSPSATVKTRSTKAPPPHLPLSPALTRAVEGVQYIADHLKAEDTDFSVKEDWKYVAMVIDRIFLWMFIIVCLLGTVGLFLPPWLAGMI
Sequence of Mu-type opioid receptor (Homo sapiens) (P35372 whole entry): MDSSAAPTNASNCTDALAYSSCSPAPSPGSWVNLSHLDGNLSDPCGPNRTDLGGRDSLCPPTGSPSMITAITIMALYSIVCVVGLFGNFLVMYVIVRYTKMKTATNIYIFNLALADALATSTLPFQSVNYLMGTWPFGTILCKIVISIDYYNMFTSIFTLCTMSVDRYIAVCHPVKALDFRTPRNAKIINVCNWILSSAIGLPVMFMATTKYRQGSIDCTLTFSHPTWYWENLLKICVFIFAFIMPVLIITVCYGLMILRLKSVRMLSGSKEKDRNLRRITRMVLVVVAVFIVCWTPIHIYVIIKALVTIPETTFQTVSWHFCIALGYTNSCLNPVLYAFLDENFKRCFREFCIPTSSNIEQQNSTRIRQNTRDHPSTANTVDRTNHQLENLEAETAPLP
Sequence of Alpha-1D adrenergic receptor (Homo sapiens) (P25100 whole entry): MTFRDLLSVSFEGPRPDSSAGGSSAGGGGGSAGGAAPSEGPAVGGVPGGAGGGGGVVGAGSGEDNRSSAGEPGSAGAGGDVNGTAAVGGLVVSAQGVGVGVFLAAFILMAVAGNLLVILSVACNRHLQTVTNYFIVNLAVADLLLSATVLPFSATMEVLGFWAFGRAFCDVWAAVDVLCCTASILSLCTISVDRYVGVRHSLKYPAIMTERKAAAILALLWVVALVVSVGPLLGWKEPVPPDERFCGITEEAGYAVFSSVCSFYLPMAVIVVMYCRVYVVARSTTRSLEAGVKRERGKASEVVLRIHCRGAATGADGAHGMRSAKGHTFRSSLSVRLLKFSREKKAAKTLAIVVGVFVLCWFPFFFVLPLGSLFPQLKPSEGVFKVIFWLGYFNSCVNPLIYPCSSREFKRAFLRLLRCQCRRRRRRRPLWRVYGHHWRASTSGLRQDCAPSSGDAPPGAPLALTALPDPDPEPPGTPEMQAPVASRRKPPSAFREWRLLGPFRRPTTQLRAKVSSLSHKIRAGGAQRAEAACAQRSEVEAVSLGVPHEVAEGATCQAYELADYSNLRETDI
Sequence of Histamine H4 receptor (Homo sapiens) (Q9H3N8 whole entry): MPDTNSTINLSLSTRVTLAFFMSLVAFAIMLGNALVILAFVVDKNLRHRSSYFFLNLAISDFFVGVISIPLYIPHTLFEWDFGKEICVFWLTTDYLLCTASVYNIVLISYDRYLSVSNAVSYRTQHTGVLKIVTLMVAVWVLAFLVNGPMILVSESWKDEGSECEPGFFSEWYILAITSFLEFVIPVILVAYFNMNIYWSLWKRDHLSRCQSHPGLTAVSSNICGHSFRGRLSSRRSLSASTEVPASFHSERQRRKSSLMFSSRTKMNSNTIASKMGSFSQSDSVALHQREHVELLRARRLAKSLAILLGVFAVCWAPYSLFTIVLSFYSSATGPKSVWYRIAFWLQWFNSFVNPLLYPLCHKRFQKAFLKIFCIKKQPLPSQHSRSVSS
Sequence of D(4) dopamine receptor (Homo sapiens) (P21917 whole entry): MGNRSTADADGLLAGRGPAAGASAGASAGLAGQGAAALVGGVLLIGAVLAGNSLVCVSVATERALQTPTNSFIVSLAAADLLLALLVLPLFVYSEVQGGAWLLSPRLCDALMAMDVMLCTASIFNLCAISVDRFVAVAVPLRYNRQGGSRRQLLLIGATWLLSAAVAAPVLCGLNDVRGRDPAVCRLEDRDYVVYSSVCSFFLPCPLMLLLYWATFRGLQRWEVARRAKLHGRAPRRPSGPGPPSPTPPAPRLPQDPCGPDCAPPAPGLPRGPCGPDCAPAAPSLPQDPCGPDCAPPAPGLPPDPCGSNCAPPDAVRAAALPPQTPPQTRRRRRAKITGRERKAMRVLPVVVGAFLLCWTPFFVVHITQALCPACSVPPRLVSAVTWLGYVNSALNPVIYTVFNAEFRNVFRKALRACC
Sequence of Alpha-1B adrenergic receptor (Homo sapiens) (P35368 whole entry): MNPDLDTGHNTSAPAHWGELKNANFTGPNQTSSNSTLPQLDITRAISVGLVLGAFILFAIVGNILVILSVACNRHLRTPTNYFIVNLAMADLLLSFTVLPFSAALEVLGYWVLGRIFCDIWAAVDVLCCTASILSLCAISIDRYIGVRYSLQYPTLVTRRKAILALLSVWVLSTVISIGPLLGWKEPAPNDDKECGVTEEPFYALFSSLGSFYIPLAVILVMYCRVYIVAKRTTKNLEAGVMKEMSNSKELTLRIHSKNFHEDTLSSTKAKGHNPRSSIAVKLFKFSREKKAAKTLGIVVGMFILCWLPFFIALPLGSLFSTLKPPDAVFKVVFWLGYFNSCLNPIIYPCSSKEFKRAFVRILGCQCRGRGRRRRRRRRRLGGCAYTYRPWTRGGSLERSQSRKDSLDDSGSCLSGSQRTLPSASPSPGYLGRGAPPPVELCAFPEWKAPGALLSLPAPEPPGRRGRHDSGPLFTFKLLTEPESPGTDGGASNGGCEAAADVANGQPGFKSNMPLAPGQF

`Cl.OCCCc1cc(-c2cncc(OC[C@@H]3CCN3)c2)on1` gave an inhibition [1] of 6.4%, an inhibition [2] of 0.3% and an inhibition [3] of -1%. For the same compound, the Ratio Ki [4] was 15000, the EC50 [5] was 36 nM and the inhibition [6] was -0.4%. The inhibition [7] was 16.2%, the inhibition [8] was 14.6% and the Ki [9] was over 10000 nM. It also gave a PPB [10] of 26%, an inhibition [11] of 25.9% and an inhibition [12] of 15.3%. The inhibition [13] was -4.4%, the inhibition [14] was 10.8% and the Stability [15] was “Stable”. The Efficacy [16] was 13%, the inhibition [17] was 19.8% and the “inhibition (INH)” value [18] was “Not Active”. For the same compound, the Activity [19] was “inactive”, the inhibition [20] was -9.5% and the inhibition [21] was 7.1%. It also gave an Efficacy [22] of 68%, a Ki [23] of over 10000 nM and an inhibition [24] of 20%. For the same compound, the Activity [25] was “Active”, the inhibition [26] was 2% and the inhibition [27] was 2.9%. The inhibition [28] was 21.7%, the Ki [29] was 1410 nM and the inhibition [30] was -9.9%. For the same compound, the Activity [31] was “inactive”, the inhibition [32] was 26.9% and the Ki [33] was 0.9 nM. It also gave an inhibition [34] of 18.8%, an IC50 [35] of 61 nM and an inhibition [36] of -0.5%. For the same compound, the inhibition [37] was 17.7%, the inhibition [38] was 14.2% and the Stability [39] was “Stable”. It also gave a Ki [40] of 182 nM, an inhibition [41] of 4.1% and an inhibition [42] of -3.2%. For the same compound, the inhibition [43] was -4.3%, the Ki [44] was 0.67 nM and the Ki [45] was 0.67 nM. For the same compound, the inhibition [46] was 6.2%, the inhibition [47] was -0.6% and the inhibition [48] was 14.2%. The inhibition [49] was -3.3%, the inhibition [50] was 22% and the inhibition [51] was 22.3%. For the same compound, the inhibition [52] was -1.8%, the inhibition [53] was 11.4% and the Ki [54] was 16 nM. For the same compound, the inhibition [55] was 2%, the inhibition [56] was -6.8% and the Activity [57] was “Active”. For the same compound, the inhibition [58] was 42.6%, the Activity [59] was “inactive” and the inhibition [60] was 19.8%. It also gave an inhibition [61] of 22.2%.
